Compound activity (PubChem)
Sampled rows, rich in hits. Any-hit rate of the full collection: about 2.4%.
MEX-5 binding: MEX-5 zinc finger RNA-binding disruptors – biochemical, C. elegans, fluorescence polarization, MLPCN library, primary screen; 300,000 compounds, 0.38% hits; MEX-5/FITC-TCR2 RNA binding; hits give low values; activity score (negative = inhibition of binding), % at 10 µM;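 active means inhibition past about -25% in most replicates, and total fluorescence under double the plate's negative control median, limit read from the data; inconclusive means replicates evenly split on the limit, or fluorescence at least double controls; inactive means too little inhibition in most replicates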;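 further: 0% = DMSO and -100% = 5 µM competing unlabeled TCR2 RNA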
EBV gp42 inh: Epstein-Barr virus gp42 inhibitors, primary screen, biochemical, uHTS, fluorescence polarization | 220,000 compounds, 0.42% hits | AID 1085, 2008 | inhibition, % (tested at 21.74 µM) | Fluorescence polarization binding assay, mP read-out; in the data active means inhibition above about 50%
Runt-SMMHC FRET: inhibitors of RUNX1 Runt–CBFb-SMMHC binding, primary screen, biochemical, FRET, Cerulean-Runt, Venus-CBFb-SMMHC, uHTS | Runt-related transcription factor 1 (Homo sapiens) + Core-binding factor subunit beta … | Cerulean-Runt/Venus-CBFb-SMMHC FRET ratio 530/480, 1 h | inhibition, % at 20 µM | 220,000 compounds, 0.74% hits | AID 1434, 2008;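 active means mean inhibition across duplicate retests at 20 µM reaching about 50%, limit read from the data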;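 further: 0% = DMSO wells and 100% = wells with excess untagged CBFb-SMMHC; inhibitors lower the FRET ratio by blocking Runt binding to CBFb-SMMHC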
RanGTP-Imp inh: inhibitors of RanGTP-importin-beta interaction, primary screen, biochemical, FRET, CFP-Ran, YFP-importin-beta, homogeneous. Ran GTPase (GTP-bound) - importin-beta complex. cell-free CFP-Ran/YFP-importin-beta FRET ratio. inhibition, % (concentration not given with the values). 300,000 compounds, 1.1% hits;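 active means more than half of the replicate wells show a fall in the fluorescence ratio signal beyond about 16%, limit read from the data, passing the limit was not always enough; inconclusive means exactly half of the replicate wells pass the set limit; inactive means fewer than half of replicates pass the limit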;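 further: 0% = DMSO wells and 100% = Ran loaded with GDP instead of GTP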
LANA-H2A inh: blockers of LANA interaction with H2A/H2B – biochemical, FP readout, HTS, primary screen. 320,000 compounds, 0.6% hits. inhibition, % (concentration not given with the values). Protein LANA1 (Human herpesvirus 8 type P (isolate GK18)), Q9QR71. cell-free LANA-H2A/H2B peptide, fluorescence polarization. AID 2629, 2010; in the data active means inhibition mostly above about 10%, no sharp cut-off; inactive means mostly below about 6.7%
Target sequence (Q9QR71 whole entry, looked up): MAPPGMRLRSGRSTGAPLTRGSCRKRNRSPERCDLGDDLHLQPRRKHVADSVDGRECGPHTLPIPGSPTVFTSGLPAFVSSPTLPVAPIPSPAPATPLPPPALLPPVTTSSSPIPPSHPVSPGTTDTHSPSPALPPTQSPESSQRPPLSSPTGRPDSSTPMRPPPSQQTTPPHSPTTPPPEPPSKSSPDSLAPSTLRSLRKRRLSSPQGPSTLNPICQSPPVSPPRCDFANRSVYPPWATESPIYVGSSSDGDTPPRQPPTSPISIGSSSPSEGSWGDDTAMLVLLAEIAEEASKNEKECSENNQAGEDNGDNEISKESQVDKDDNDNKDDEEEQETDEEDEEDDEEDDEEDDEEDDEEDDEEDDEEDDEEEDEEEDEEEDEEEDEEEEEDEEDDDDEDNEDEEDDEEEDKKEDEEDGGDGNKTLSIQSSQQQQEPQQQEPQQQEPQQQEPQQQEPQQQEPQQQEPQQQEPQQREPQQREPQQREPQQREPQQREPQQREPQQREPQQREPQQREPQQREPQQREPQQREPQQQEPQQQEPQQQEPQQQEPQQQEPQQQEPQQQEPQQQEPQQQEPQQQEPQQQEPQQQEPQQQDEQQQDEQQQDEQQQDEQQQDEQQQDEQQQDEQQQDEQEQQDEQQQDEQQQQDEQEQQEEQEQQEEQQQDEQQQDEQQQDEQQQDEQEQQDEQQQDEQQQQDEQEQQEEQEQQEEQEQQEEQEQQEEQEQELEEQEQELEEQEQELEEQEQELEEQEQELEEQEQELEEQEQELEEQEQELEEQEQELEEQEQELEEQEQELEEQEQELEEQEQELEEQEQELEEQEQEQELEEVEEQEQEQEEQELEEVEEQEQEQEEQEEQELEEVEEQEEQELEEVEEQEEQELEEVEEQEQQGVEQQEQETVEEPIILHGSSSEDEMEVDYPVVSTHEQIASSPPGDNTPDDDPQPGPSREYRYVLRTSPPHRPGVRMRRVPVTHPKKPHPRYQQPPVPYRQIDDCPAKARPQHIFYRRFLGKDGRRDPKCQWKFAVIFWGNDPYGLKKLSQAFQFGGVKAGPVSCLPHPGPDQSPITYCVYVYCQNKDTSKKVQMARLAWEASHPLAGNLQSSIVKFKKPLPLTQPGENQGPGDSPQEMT
Runt-CBFb FRET: inhibitors of RUNX1 Runt–CBFb binding, primary screen, biochemical, FRET, Cerulean-Runt, Venus-CBFb, uHTS; Runt-related transcription factor 1 (Homo sapiens) + Core-binding factor subunit beta …; Cerulean-Runt/Venus-CBFb FRET ratio 530/480, 1 h; inhibition, % at 20 µM; 220,000 compounds, 0.46% hits; AID 1496, 2009;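 active means inhibition over about 50% at 20 µM in the single-dose screen, limit read from the data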;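 further: 0% = DMSO wells and 100% = excess unlabeled CBFb competitor control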
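Assay system: Cerulean-tagged RUNX1 Runt domain (FRET donor) fusion protein / Amount: 100 nM each of Venus-CBFb and Cerulean-Runt domain / Medium: Tris buffer pH 7.5 with salts and BSA / Also added: Venus-CBFb 100 nM / Schedule: 1 h complex formation plus 1 h compound treatment, room temperature / Signal: FRET fluorescence / Read-out: loss of energy transfer signal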
RUNX1 CBFb TR: inhibitors of RUNX1 Runt–CBFb binding, biochemical, TR-FRET | 480 compounds, 20% hits | inhibition, % at 20 µM | AID 1502, 2009 | shares compounds with Runt-CBFb FRET | TR-FRET RUNX1 Runt domain-CBFb binding; in the data active means inhibition above about 40%
Starred values were filed as active, the others as inactive; i = inactive; ? = inconclusive; . = not tested or not shown.

SMILES | MEX-5 binding | EBV gp42 inh | Runt-SMMHC FRET | RanGTP-Imp inh | LANA-H2A inh | Runt-CBFb FRET | others
CC(=O)Oc1cc2oc(=O)cc(C)c2cc1Cl | 0 | -10 | 113* | 13 | -3 | 79* | RUNX1 CBFb TR=-57
Cn1nccc1C(=O)Nc1sc2c(c1C#N)CCCC2 | -1 | . | . | -3 | 1 | .
Cc1[nH]c2ccccc2c1N=Nc1ccccc1C(=O)O | 0 | 1 | -20 | 5 | -1 | 52* | RUNX1 CBFb TR=17
COc1ccccc1CNC(=O)C1CCN(c2ncnc3c2nc2n3CCCCC2)CC1 | 1 | . | . | 1 | 1 | .
CCCCc1c(C)[nH]c(=S)[nH]c1=O | 0 | -9 | -3 | 5 | 2 | 1
NC(=S)N/N=C/c1ccc(-c2cc(Cl)cc(Cl)c2)o1 | -2 | -15 | 12 | 1 | -1 | 52* | RUNX1 CBFb TR=17
C(=N\N1CCOCC1)/c1cn(-c2ccccc2)nc1-c1ccccc1 | -1 | -25 | -8 | 3 | 0 | -4
O=c1c2ccc(Cl)cc2[nH]c(=S)n1Cc1cccnc1 | 4 | -10 | -4 | -2 | -1 | 3
COC(=O)C1=CN(c2cc(C)cc(C)c2)C=C(C(=O)OC)C1c1cccc(F)c1 | -1 | . | . | 4 | 2 | .
COc1ccc(CNCc2ccncc2)c(OC)c1 | -2 | . | . | 6 | 0 | .
COc1ccc(C(=O)NCc2nnc(SCC(=O)Nc3nc4ccccc4s3)o2)cc1 | -1 | -8 | -3 | 1 | 0 | 57* | RUNX1 CBFb TR=-23
Cc1nc(N2CCC(C)CC2)c2c(C)c(C(=O)Nc3cccc(C(F)(F)F)c3)sc2n1 | 3 | -9 | -4 | -4 | 1 | -6
CCOC(=O)C1CCCN(C(=O)CCCn2nnnc2CN2CCC(C)CC2)C1 (configuration not stated) | -2 | . | . | 1 | -5 | .
O=c1c2ccccc2sc2ccc(Cl)cc12 | -1 | -4 | 128* | 20* | 2 | 69* | RUNX1 CBFb TR=i
CN1C2C=C3C(C#N)=C(N)C(C#N)(C#N)[C@@H](c4ccsc4)[C@@H]3C1CC2 (some centres not stated) | -4 | -4 | -7 | -4 | -1 | -1
O=C(O)c1ccc(-n2cccc2/C=N\NC(=O)c2cc3cc(Br)ccc3o2)cc1 | -3 | 34 | -7 | -3 | 1 | 8
O=C1CCC(C(=O)Nc2cccc(Br)c2)N1 (configuration not stated) | -2 | . | . | 5 | 2 | .
O=C(N/N=C/c1cc2cc3c(cc2nc1Cl)OCO3)c1ccncc1 | 0 | -19 | -2 | 0 | 0 | -7
CC(=O)c1ccc(-n2ccc(=O)cc2)cc1 | -1 | . | . | 0 | 1 | .
CCOC(=O)C1=C(C)N(c2ccc(OC)cc2)C(=O)/C1=C\c1ccc(O)c(OCC)c1 | -1 | 9 | -4 | -12 | -2 | 65* | RUNX1 CBFb TR=32
CC(C)C(=O)NC(Nc1cccc2cccnc12)C(Cl)(Cl)Cl (configuration not stated) | 2 | -13 | 3 | 1 | -1 | 79* | RUNX1 CBFb TR=48*
COc1cccc(OCC(=O)NNC(=O)C(=O)Nc2cccc(C)c2)c1 | -1 | . | . | 3 | -1 | .
O=C(O)c1ccccc1SCc1csc(-c2ccccc2)n1 | 1 | . | . | 27* | 12* | .
CN1CCc2c(sc(/N=C/c3c[nH]c4ccccc34)c2C(N)=O)C1 | -6 | -15 | 14 | 46* | -42 | 53* | RUNX1 CBFb TR=-42
Cc1ccccc1N=Cc1cc2c(cc1O)OC(N)=C(C#N)C2c1ccccc1 (configuration not stated) | -11 | 3 | 109* | 30* | -2 | 71* | RUNX1 CBFb TR=0
SMILES | MEX-5 binding | EBV gp42 inh | Runt-SMMHC FRET | RanGTP-Imp inh | LANA-H2A inh | Runt-CBFb FRET | others
CCC12OC(=N)C(C#N)(C1C)C(C#N)(C#N)C(c1ccccc1)O2 (configuration not stated) | -10 | 9 | 88* | 21* | 0 | 58* | RUNX1 CBFb TR=41*
O=C1CC(c2c[nH]c3ccccc23)C(=O)N1 (configuration not stated) | 0 | -18 | 0 | -2 | 30* | 0
CN(C)c1ccc(/C=C(\Cl)c2nc3ccccc3s2)cc1 | . | -19 | 81* | . | 4 | 39
S=c1nccc(-c2ccc(Cl)cc2)[nH]1 | 1 | -4 | 12 | -2 | -1 | 56* | RUNX1 CBFb TR=41*
C=CCSc1nc(N)c2c3c(sc2n1)CN(C)CC3 | -6 | . | . | 19* | 4 | .
O=c1[nH][nH]c(C(F)(F)F)c1C=NCc1cccs1 | 0 | -2 | -1 | ? | -13 | 0
Cn1c(SCc2ccccc2)nc2ccsc2c1=O | 0 | -5 | -2 | 3 | -1 | -2
C(=N\Nc1nc2ccccc2[nH]1)/c1ccc2c(c1)OCO2 | -1 | 8 | 2 | -1 | . | 2
O=C(Nc1ccc(-c2nc3ccccc3s2)c(O)c1)C1=COCCO1 | 2 | -2 | 128* | -31 | -1 | 59* | RUNX1 CBFb TR=2
CCCn1c(=N)c(C(=O)NCC2CCCO2)cc2c(=O)n3cccc(C)c3nc21 (configuration not stated) | -27* | -5 | 38 | 184* | 1 | 12
C=CCOc1ccc(C(=O)O)cc1Cl | 0 | . | . | -1 | 4 | .
Cc1cc(N2CCOCC2)c2c(N)c(C)cc(C)c2n1 | . | -1 | 41 | . | 2 | 62* | RUNX1 CBFb TR=-3
COc1cccc(N=Cc2c(O)n(-c3cccc(C)n3)c(=O)c3ccccc23)c1 | 1 | 5 | 9 | -1 | -1 | 3
Cc1ccc2nc3c(cc(C(=O)NC4CCCC4)c(=N)n3CCCn3ccnc3)c(=O)n2c1 | -12 | -6 | . | 156* | 3 | .
CC(=O)c1sc(NC(=O)CN2C(=O)NC3(CCCC3)C2=O)nc1-c1ccccc1 | 1 | . | . | -1 | 18* | .
Cc1ccc(C(=O)N2CCCN(c3nc4cc5c(cc4cc3C#N)OCO5)CC2)cc1 | -5 | . | . | 113* | -3 | .
N=c1oc2cc(O)ccc2cc1C(=O)Nc1nc2ccccc2s1 | -11 | 54* | 63* | 136* | -488 | 19
Cc1cc(C)c2c(n1)sc1c(-c3ccccc3)c(C#N)c(N)nc12 | 0 | -3 | 83* | 82* | 2 | 60* | RUNX1 CBFb TR=2
CN(C)CCNC(=O)C(=O)Nc1cc2c3c(c1)CCN3C(=O)CC2 | -1 | . | . | -1 | 17* | .
